Sampled rows, rich in hits. Any-hit rate of the full collection: about 3%.
AI-2 QS modul: modulators of Vibrio harveyi AI-2 quorum sensing system. Vibrio harveyi JMH597 AI-2 luminescence/OD600 ratio, 9 h; stronger effect = lower value; strain lacks LuxN and CqsS sensors; 0 = neutral-control median. activity change, % at 7.5 µM. 0.4% of 300,000 active; in the data active means activity change below about -75%, passing the limit was not always enough; inconclusive means no clear call, values can overlap the other calls;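 further: luminescence divided by OD600 gain over 9 h not by final OD600 alone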
Yeast superoxide: lowers age-related superoxide in aged yeast cells; 0.18% of 330,000 active; AID 2690; superoxide response (% of plate mean), % at 10 µM; S. cerevisiae aged cells, superoxide DHE fluorescence; stronger effect = lower value;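 active means superoxide response under a set limit, about three screen SD below normal, cut at about 65% in these data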;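 further: yeast aged for seven days with compound at 30 °C before DHE staining; 100% = average MFI of all compound-treated wells on the plate with controls excluded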
V-ATPase pHluor: yeast V-ATPase proton transport regulation by pHLuorin | response, % at 10 µM | S. cerevisiae, pHLuorin cytosolic pH fluorescence | AID 504577 | 0.37% of 350,000 active; in the data active means response mostly above about 7.3%, no sharp cut-off; inactive means mostly below about 5.4%; further: actives read high
HIF act: HIF pathway transcriptional activation. U2OS HRE-luciferase reporter, luminescence; normalized: DMSO 0%, desferrioxamine 100%. 0.32% of 300,000 active. activation, % at 7.5 µM (by protocol). AID 1910;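 active means mean activation of at least 10% of the iron chelator positive control signal, with at least half of replicates also reaching 10%; inconclusive means mean and replicate majority disagree about reaching 10%; inactive means mean and most replicates under 10%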
T cruzi repl: blocks replication of Trypanosoma cruzi | 1.4% of 300,000 active | inhibition, % (concentration not given with the values) | T. cruzi beta-gal in NIH3T3, luminescence, 90 h;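 active means mean inhibition across valid replicates above about 55%, limit read from the data; inconclusive means mean below that limit but half or more replicates reach it; inactive means mean below it, under half of replicates reach it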;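 further: signal also drops with host cell toxicity which is not excluded here; 0% = plate median of DMSO wells and 100% = zero luminescence signal; higher percent means less beta-gal luminescence so fewer parasites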
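assay system = mouse NIH/3T3 fibroblasts infected with β-gal-expressing T. cruzi Tulahuen C4 | input = 5,000 NIH/3T3 host cells per well | buffer or medium = DMEM plus 2% FBS | timing = 3 h host attachment, then at least 90 h co-culture | measured by = GalScreen luminescence, 60 min | evaluation = luminescence reflecting intracellular parasite burden, expressed as percent inhibition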
CendR NRP1 mod: NRP-1/CendR interaction modulation; O14786; FAM-RPARPAR peptide binding to NRP-1, fluorescence polarization; inhibition, % at 25 µM; 0.85% of 360,000 active; AID 602438;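 active means inhibition or corrected inhibition above about 18%, plus a signal ratio from 0.5 to 1.5, limit read from the data, passing the limit was not always enough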
Target sequence (O14786 whole entry, looked up): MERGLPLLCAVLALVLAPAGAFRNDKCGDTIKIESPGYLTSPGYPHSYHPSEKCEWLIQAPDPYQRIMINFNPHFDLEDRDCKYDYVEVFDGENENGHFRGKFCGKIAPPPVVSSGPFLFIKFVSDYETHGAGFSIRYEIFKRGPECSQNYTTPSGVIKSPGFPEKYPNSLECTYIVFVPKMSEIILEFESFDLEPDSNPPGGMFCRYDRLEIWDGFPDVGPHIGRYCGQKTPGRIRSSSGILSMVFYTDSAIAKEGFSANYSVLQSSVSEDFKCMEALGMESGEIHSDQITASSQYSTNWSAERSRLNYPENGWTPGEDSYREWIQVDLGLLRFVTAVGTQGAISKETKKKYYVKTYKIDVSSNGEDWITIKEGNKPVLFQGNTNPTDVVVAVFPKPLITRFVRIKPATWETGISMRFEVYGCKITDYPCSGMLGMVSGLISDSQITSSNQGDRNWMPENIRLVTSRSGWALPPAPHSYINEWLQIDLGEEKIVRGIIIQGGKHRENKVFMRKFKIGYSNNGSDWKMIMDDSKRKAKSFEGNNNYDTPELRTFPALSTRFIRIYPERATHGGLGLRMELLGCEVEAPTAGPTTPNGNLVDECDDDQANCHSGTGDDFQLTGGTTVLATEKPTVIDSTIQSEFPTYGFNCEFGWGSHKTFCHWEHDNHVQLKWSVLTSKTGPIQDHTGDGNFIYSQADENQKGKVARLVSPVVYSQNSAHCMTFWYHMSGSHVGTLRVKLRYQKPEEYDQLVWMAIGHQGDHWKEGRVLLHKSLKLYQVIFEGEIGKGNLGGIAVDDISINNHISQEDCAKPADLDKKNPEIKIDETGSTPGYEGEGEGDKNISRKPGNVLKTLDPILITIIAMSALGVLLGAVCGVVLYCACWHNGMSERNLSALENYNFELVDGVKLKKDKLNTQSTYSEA
* = called active by the depositor.

O=C(Cn1ncc2ccccc2c1=O)Nc1cccc(C(F)(F)F)c1 was read as V-ATPase pHluor -1 and CendR NRP1 mod -7.
Cn1cnc(Sc2ncnc3nc[nH]c23)c1[N+](=O)[O-] was read as AI-2 QS modul -32, Yeast superoxide 108, V-ATPase pHluor -1, HIF act 1, T cruzi repl 29 and CendR NRP1 mod -7.
Screening O=C(CNC(=O)c1ccc(Cl)cc1)OC1CCOC1=O (stereo unspecified) returned AI-2 QS modul 31, Yeast superoxide 95, V-ATPase pHluor 0, HIF act 0, T cruzi repl -10 and CendR NRP1 mod 12.
Screening Cc1ccc(NC2=NCC(Cc3ccc(Br)cc3)S2)cc1 (stereo unspecified) returned AI-2 QS modul -28, Yeast superoxide 86, V-ATPase pHluor 2, HIF act 0, T cruzi repl 47 and CendR NRP1 mod -3.
For O=C(CO/N=C/c1c(Cl)cccc1Cl)NNC(=O)c1cccc(Cl)c1 the results were AI-2 QS modul 5, Yeast superoxide 92, V-ATPase pHluor -4, HIF act -1, T cruzi repl -12 and CendR NRP1 mod -12.
`CCOc1ccc(NC(=O)C2CCN(C(=O)NC3CCCCC3)CC2)cc1` gave AI-2 QS modul 18, Yeast superoxide 88, V-ATPase pHluor 0, HIF act -1, T cruzi repl 7 and CendR NRP1 mod 8.
For O=C(Nc1ccc(-c2nc3ccccc3o2)cc1)c1ccc(N2CCOCC2)c([N+](=O)[O-])c1 the results were AI-2 QS modul 30, Yeast superoxide 102, V-ATPase pHluor 3, HIF act 0, T cruzi repl 57* and CendR NRP1 mod 2.
For Cc1cccc(NC(=O)c2ccc(OCc3c(C)noc3C)cc2)c1 the results were Yeast superoxide 99, V-ATPase pHluor 1 and CendR NRP1 mod 29*.
CC1CCC/C(=N\NC(=O)c2ccncc2)C1 (stereo unspecified) was read as AI-2 QS modul 13, Yeast superoxide 132, V-ATPase pHluor 1, HIF act 0, T cruzi repl -9 and CendR NRP1 mod 30*.
Screening CC(NC(=O)N(Cc1ccccc1)Cc1ccc2c(c1)OCO2)(C(F)(F)F)C(F)(F)F returned AI-2 QS modul 9, Yeast superoxide 96, V-ATPase pHluor 1, HIF act 0, T cruzi repl 11 and CendR NRP1 mod 8.
O=C(CSCC(=O)Nc1ccccc1)N/N=C/c1c(O)ccc2ccccc12 was read as AI-2 QS modul 39, Yeast superoxide 131, V-ATPase pHluor 1, HIF act 71*, T cruzi repl 14 and CendR NRP1 mod -26.
Screening CC(=O)c1ccc(OCc2cc([N+](=O)[O-])cc3c2OCOC3)cc1 returned AI-2 QS modul -7, Yeast superoxide 107, V-ATPase pHluor -4, HIF act 0, T cruzi repl 21 and CendR NRP1 mod -7.
For CCOC(=O)C1(CC2CC2)CCN(Cc2cn[nH]c2-c2cccc(F)c2)CC1 the results were AI-2 QS modul 16, Yeast superoxide 105, V-ATPase pHluor 2, HIF act 0, T cruzi repl 15 and CendR NRP1 mod 12.
For O=C(COC(=O)CCc1nc2ccccc2n1-c1ccccc1)Nc1ccc(N2CCCCC2)cc1 the results were AI-2 QS modul 27, Yeast superoxide 93, V-ATPase pHluor 1, HIF act 0, T cruzi repl -5 and CendR NRP1 mod -9.
Screening Cc1ccc2[nH]c(=O)c(CN(Cc3ccccc3)Cc3nnnn3C3CCCC3)cc2c1 returned AI-2 QS modul 12, Yeast superoxide 93, V-ATPase pHluor 8, HIF act 2, T cruzi repl 48 and CendR NRP1 mod -16.
For Cc1cccc(NC(=O)c2nc[nH]c2C(=O)N[C@@H](CCCCNC(=O)OC(C)(C)C)C(=O)OC(C)(C)C)c1 the results were AI-2 QS modul 1, Yeast superoxide 106, V-ATPase pHluor 2, HIF act -1, T cruzi repl 62* and CendR NRP1 mod 0.
`CCOC(=O)N/N=C\c1ccc([N+](=O)[O-])s1` gave AI-2 QS modul 2, Yeast superoxide 104, V-ATPase pHluor 0, HIF act 0, T cruzi repl 25 and CendR NRP1 mod 15.
O=C(Cc1ccccc1)NCC(=O)N/N=C/c1ccc([N+](=O)[O-])s1 was read as AI-2 QS modul 18, Yeast superoxide 128, V-ATPase pHluor 2, HIF act -2, T cruzi repl 49 and CendR NRP1 mod 7.
Screening CCN(C(=O)COC(=O)CCC(=O)c1ccccc1)c1c(N)n(Cc2ccccc2)c(=O)[nH]c1=O returned Yeast superoxide 93, V-ATPase pHluor -4 and CendR NRP1 mod -8.
Screening COc1ccc(CN2CCCC(CO)(Cc3cccc(Cl)c3)C2)cc1OC (stereo unspecified) returned AI-2 QS modul 12, Yeast superoxide 70, V-ATPase pHluor 0, HIF act 1, T cruzi repl 55* and CendR NRP1 mod -5.
`Fc1ccc(C2c3[nH]c4ccccc4c3CCN2Cc2cccn2-c2ncccn2)cc1` (stereo unspecified) gave AI-2 QS modul 30, Yeast superoxide 86, V-ATPase pHluor 0, HIF act -1, T cruzi repl 70* and CendR NRP1 mod -15.
CCn1cnc2c1c(=O)n(CC(=O)NCC(C)C)c(=O)n2Cc1ccccc1 was read as AI-2 QS modul 8, Yeast superoxide 100, V-ATPase pHluor 3, HIF act 1, T cruzi repl -3 and CendR NRP1 mod -2.
CC1SC(=NC(=O)c2ccncc2)NC1=O (stereo unspecified) was read as AI-2 QS modul 7, Yeast superoxide 99, V-ATPase pHluor 1, HIF act 932*, T cruzi repl -11 and CendR NRP1 mod -1.
`Cc1ccc(O)c(NC(=O)c2ccc3c(c2)C(=O)N(Cc2cccnc2)C3=O)c1` gave AI-2 QS modul 8, Yeast superoxide 101, V-ATPase pHluor 2, HIF act 0, T cruzi repl -36 and CendR NRP1 mod -15.
For CC(=O)Nc1sc(-c2ccccc2)nc1-c1ccccc1 the results were AI-2 QS modul 9, Yeast superoxide 103, V-ATPase pHluor 2, HIF act 205*, T cruzi repl -10 and CendR NRP1 mod -3.
CCc1cccc(NC(=O)COC(=O)c2cc([N+](=O)[O-])ccc2N2CCOCC2)c1 was read as AI-2 QS modul 45, Yeast superoxide 92, V-ATPase pHluor -2, HIF act 2, T cruzi repl -10 and CendR NRP1 mod 13.
Cc1cc(C)n(-c2ccc(C(=O)Nc3nnc(C4CC4)s3)cc2)n1 was read as AI-2 QS modul 8, Yeast superoxide 84, V-ATPase pHluor 2, HIF act 0, T cruzi repl 9 and CendR NRP1 mod 26*.

Source: PubChem BioAssay (several laboratories)
